Measured values taken from ChEMBL document CHEMBL1134646, “Quadruplex-interactive agents as telomerase inhibitors: synthesis of porphyrins and structure-activity relationship for the inhibition of telomerase” (J Med Chem, 2001).
Several values for one entry are separate records, joined by “and”; a condition that tells them apart may be missing. Equal entries are not always repeated.

Experiments:
[1] = target: T1, Telomerase reverse transcriptase (Homo sapiens, UniProt O14746); assay: Apparent telomerase inhibition by mixed mechanism
[2] = target: T1, Telomerase reverse transcriptase; assay: Effect of substituent bulk on telomerase inhibition at 25 uM
Procedure, shortened: (§1)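 HeLa cell extract (60 µg total protein) as the telomerase source in a primer-extension assay with 1 µM 5′-biotinylated (TTAGGG)3 primer, 1.2 µM 32P-dGTP, and 1 mM each of dATP and dTTP. Buffer was Tris-OAc at pH 8.5 with KOAc, MgCl2, BME and spermidine. Porphyrin was fixed at 25 µM and reactions ran at 37 °C for 30 min. Products were run on 8% denaturing PAGE and quantified by autoradiogram densitometry, giving % inhibition relative to a porphyrin-free control.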

[3] = target: T1, Telomerase reverse transcriptase; assay: Apparent telomerase inhibition by G-quadruplex mechanism
[4] = target: T1, Telomerase reverse transcriptase; assay: Effect of meso group on telomerase inhibition at 25 uM; procedure, shortened: as §1
[5] = target: T1, Telomerase reverse transcriptase; assay: Effect of varying the number and disposition of charged groups around the compound nucleus on telomerase inhibition at 25 uM; procedure, shortened: as §1
[6] = target: T1, Telomerase reverse transcriptase; assay: Effect of combination of charged and hydrogen bonding groups on telomerase inhibition at 25 uM; procedure, shortened: as §1
[7] = target: T1, Telomerase reverse transcriptase; assay: Dependence of telomerase inhibition on the ability to stack with G-tetrads; settings: concentration not given here; procedure, shortened: as §1
[8] = target: T1, Telomerase reverse transcriptase; assay: Effect of uncharged hydrogen bonding group on telomerase inhibition at 25 uM; procedure, shortened: as §1
[9] = target: T1, Telomerase reverse transcriptase; assay: Percentage inhibition of human telomerase at 25 uM concentration in HeLa cell; assay type: cell-based; procedure, shortened: as §1

T1 sequence (O14746 whole entry): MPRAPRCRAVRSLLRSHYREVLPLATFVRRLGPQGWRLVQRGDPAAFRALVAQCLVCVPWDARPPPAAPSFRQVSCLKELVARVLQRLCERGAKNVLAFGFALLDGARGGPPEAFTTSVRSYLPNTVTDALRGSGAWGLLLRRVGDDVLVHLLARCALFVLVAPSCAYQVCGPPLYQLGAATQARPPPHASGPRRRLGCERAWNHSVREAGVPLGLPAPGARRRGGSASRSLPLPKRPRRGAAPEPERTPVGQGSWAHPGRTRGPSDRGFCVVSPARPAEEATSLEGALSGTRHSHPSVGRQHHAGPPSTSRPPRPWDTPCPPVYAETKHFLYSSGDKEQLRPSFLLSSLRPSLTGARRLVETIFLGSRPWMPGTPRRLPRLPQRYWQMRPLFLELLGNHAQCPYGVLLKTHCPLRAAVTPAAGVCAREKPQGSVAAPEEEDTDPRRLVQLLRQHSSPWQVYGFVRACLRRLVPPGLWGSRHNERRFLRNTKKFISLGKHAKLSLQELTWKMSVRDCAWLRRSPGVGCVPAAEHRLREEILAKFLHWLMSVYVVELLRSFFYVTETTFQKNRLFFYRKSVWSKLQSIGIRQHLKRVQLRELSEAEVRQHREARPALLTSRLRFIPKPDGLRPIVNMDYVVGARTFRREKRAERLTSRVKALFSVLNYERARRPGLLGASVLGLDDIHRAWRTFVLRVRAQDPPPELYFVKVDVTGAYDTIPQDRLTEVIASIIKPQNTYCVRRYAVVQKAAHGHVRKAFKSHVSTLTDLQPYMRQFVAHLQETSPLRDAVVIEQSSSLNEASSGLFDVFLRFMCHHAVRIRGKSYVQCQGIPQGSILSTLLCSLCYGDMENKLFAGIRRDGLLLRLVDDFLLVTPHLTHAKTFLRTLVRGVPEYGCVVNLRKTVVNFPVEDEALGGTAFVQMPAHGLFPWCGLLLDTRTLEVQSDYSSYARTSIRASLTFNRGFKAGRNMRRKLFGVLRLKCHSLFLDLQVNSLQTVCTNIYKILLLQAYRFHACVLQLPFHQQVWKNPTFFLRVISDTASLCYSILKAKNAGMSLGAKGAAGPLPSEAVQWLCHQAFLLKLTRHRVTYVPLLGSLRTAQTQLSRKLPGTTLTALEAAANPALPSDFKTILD

`C[n+]1cccc(-c2c3nc(c(-c4cc5ccccc5[n+](C)c4)c4ccc([nH]4)c(-c4ccc[n+](C)c4)c4nc(c(-c5cc6ccccc6[n+](C)c5)c5ccc2[nH]5)C=C4)C=C3)c1` showed an IC50 [1] of 10 µM.
With `C[n+]1cccc(-c2c3nc(c(-c4ccc[n+](C)c4)c4ccc([nH]4)c(-c4ccc[n+](C)c4)c4ccc([nH]4)c(-c4ccc[n+](C)c4)c4nc2C=C4)C=C3)c1` the inhibition [2] was 50% and the IC50 [3] was 25 µM and 12 µM.
`C[n+]1ccc(-c2c3nc(c(-c4cc[n+](C)cc4)c4ccc([nH]4)c(-c4cc[n+](C)cc4)c4ccc([nH]4)c(-c4cc[n+](C)cc4)c4nc2C=C4)C=C3)cc1` was tested, and the inhibition [4] was 67%, the inhibition [5] was 62% and the inhibition [2] was 60%. The inhibition [6] was 60%, the inhibition [7] was 66% and the inhibition [8] was 60%.
For `C[n+]1cc(-c2c3nc(c(-c4cc5ccccc5[n+](C)c4)c4ccc([nH]4)c(-c4cc5ccccc5[n+](C)c4)c4ccc([nH]4)c(-c4cc5ccccc5[n+](C)c4)c4nc2C=C4)C=C3)cc2ccccc21`, the inhibition [4] was 32%, the inhibition [5] was 37% and the inhibition [2] was 28%. The inhibition [6] was 30%, the inhibition [7] was 14% and the inhibition [8] was 28%.
`OCC[n+]1ccc(-c2c3nc(c(-c4cc[n+](CCO)cc4)c4ccc([nH]4)c(-c4cc[n+](CCO)cc4)c4ccc([nH]4)c(-c4cc[n+](CCO)cc4)c4nc2C=C4)C=C3)cc1` was tested, and the IC50 [1] was 30 µM.
`C[n+]1ccc(-c2c3nc(c(-c4ccc(C(=O)NCCBr)cc4)c4nc(c(-c5cc[n+](C)cc5)c5ccc([nH]5)c(-c5cccc(C(=O)NCCBr)c5)c5ccc2[nH]5)C=C4)C=C3)cc1` gave an IC50 [1] of 15 µM.
Compound `CC1=C(CCNCCN)c2cc3[nH]c(cc4[nH]c(cc5nc(cc1n2)C(C)=C5CCNCCN)c(C)c4CCNCCN)c(CCNCCN)c3C` has an inhibition [9] of 0%.
`C[n+]1ccc(-c2c3nc(c(-c4cc[n+](C)cc4)c4ccc([nH]4)c(-c4cc[n+](C)cc4)c4nc(c(-c5cc[n+](C)cc5)c5ccc2[nH]5)C=C4)C=C3)cc1` [TMPYP4 CHLORIDE] was tested, and the IC50 [3] was 6.25 µM and 10 µM.
`C[n+]1cccc(-c2c3ccc([nH]3)c(-c3cc4ccccc4[n+](C)c3)c3nc(c(-c4cc5ccccc5[n+](C)c4)c4nc(c(-c5cc6ccccc6[n+](C)c5)c5ccc2[nH]5)C=C4)C=C3)c1` was tested, and the IC50 [1] was 5 µM.
